These results are taken from ChEMBL document CHEMBL1141492, “Potent, exceptionally selective, orally bioavailable inhibitors of TNF-alpha Converting Enzyme (TACE): novel 2-substituted-1H-benzo[d]imidazol-1-yl)methyl)benzamide P1' substituents” (Bioorg Med Chem Lett, 2008).

The nature of data set [1]: Clearance in Sprague-Dawley rat at 5.0 mg/kg, iv. Also on record: dose 5 mg/kg, route intravenous. The note with it: in vivo. The data set is classed as ADME, organism-based. A digest of the protocol: (§1)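 Discrete or cassette (n-in-1) dosing, given intravenously and orally. Sprague–Dawley rats received 5.0 mg/kg iv and 8.0 mg/kg po; beagle dogs received 2.0 mg/kg iv and 8.0 mg/kg po. Three animals per dosing group; averaged values reported. AUC is reported in nM h.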

Data set [2] in a line: Volume of distribution at steady state in Sprague-Dawley rat at 5.0 mg/kg, iv. The class given is ADME, organism-based. The conditions noted are these: in vivo, read-out: Vdss. Also noted: dose 5 mg/kg, route intravenous. A digest of the protocol:
as §1

Data set [3] is described as follows: AUC in Beagle dog at 2.0 mg/kg, iv. The class given is ADME, organism-based, Canis lupus familiaris. Also noted: dose 2 mg/kg, route intravenous. The note with it: plasma. Summed up:
as §1

Data set [4] is described as follows: Volume of distribution at steady state in Beagle dog at 2.0 mg/kg, iv. The data set is classed as ADME, organism-based, Canis lupus familiaris. The conditions noted are these: in vivo, read-out: Vdss. Also on record: dose 2 mg/kg, route intravenous. A digest of the protocol: as §1
Data set [5] can be described thus: AUC in Beagle dog at 8.0 mg/kg, po. The note with it: plasma.
A short description of data set [6]: Tmax in Beagle dog at 8.0 mg/kg, po. The note with it: in vivo.
A short description of data set [7]: Protein binding in rat serum. The data set is classed as ADME, cell-free.
Data set [8] is described as follows: AUC in Sprague-Dawley rat at 8.0 mg/kg, po. The class given is ADME, organism-based. Also on record: dose 8 mg/kg, route oral. The note with it: plasma. Summed up:
as §1

A short description of data set [9]: Half life in Sprague-Dawley rat at 8.0 mg/kg, po. The conditions noted are these: in vivo. Also noted: dose 8 mg/kg, route oral. The class given is ADME, organism-based. A digest of the protocol: as §1
A short description of data set [10]: Apparent permeability across human Caco-2 cells. The class given is ADME, cell-based. Summed up:
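Apparent permeability measured across Caco-2 cell monolayers in the apical-to-basolateral (A→B) direction.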

Data set [11] can be described thus: Tmax in Sprague-Dawley rat at 8.0 mg/kg, po. The data set is classed as ADME, organism-based. Also on record: dose 8 mg/kg, route oral. The note with it: in vivo. Summed up: as §1
Data set [12] can be described thus: Half life in Beagle dog at 8.0 mg/kg, po. The conditions noted are these: in vivo.
Data set [13] is described as follows: Protein binding in human serum. The class given is ADME, cell-free.
Data set [14] is described as follows: Oral bioavailability in Beagle dog at 8.0 mg/kg, po. The note with it: in vivo.
Data set [15] in a line: Half life in Sprague-Dawley rat at 5.0 mg/kg, iv. The data set is classed as ADME, organism-based. Also on record: dose 5 mg/kg, route intravenous. The note with it: in vivo. Summed up: as §1
A short description of data set [16]: Clearance in Beagle dog at 2.0 mg/kg, iv. The conditions noted are these: in vivo. Also on record: dose 2 mg/kg, route intravenous. The class given is ADME, organism-based, Canis lupus familiaris. Summed up: as §1
The nature of data set [17]: Protein binding in dog serum. The data set is classed as ADME, cell-free, Canis lupus familiaris.
Data set [18] is described as follows: Half life in Beagle dog at 2.0 mg/kg, iv. The class given is ADME, organism-based, Canis lupus familiaris. Also noted: dose 2 mg/kg, route intravenous. The conditions noted are these: in vivo. Summed up:
as §1

Data set [19] deals with T1, A disintegrin and metalloproteinase with thrombospondin motifs 5 (Homo sapiens, UniProt Q9UNA0).
T1 sequence (Q9UNA0 whole entry): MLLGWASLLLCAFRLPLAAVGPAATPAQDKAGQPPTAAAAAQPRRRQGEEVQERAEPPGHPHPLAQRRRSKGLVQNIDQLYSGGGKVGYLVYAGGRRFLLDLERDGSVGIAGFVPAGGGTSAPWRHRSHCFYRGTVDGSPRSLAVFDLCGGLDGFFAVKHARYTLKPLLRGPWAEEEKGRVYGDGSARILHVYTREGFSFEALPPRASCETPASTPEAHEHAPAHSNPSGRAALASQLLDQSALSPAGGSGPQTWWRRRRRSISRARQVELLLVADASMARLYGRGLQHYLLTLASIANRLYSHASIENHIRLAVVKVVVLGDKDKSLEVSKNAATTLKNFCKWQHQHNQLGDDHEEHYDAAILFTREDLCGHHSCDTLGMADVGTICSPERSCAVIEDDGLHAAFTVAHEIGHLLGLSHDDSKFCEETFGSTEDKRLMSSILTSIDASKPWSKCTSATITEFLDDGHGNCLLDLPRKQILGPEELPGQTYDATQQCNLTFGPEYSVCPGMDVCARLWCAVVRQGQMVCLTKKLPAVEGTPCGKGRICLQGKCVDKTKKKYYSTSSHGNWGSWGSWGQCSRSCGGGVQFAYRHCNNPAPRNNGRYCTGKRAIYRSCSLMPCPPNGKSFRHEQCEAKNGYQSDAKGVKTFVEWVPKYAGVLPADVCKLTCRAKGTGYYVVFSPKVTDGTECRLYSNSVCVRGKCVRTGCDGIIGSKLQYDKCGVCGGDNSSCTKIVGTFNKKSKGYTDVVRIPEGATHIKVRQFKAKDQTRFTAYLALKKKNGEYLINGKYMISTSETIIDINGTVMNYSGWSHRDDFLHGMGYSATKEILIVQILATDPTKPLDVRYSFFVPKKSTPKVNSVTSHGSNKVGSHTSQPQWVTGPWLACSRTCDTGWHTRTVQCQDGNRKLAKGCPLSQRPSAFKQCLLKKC
Kind of data set: Inhibition of ADAMTS5.

A further data set concerns the target Stromelysin-2 (Homo sapiens, UniProt P09238). In words: Inhibition of MMP10. Summed up: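 MMP Ki values come from a single determination.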
The next data set has as its system Blood. Kind of data set: Reduction of LPS-induced TNFalpha in human whole blood. The data set is classed as functional, tissue-based. Summed up: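 LPS-induced TNF-α production in human whole blood; suppression of TNF-α measured.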
The next data set relates to Mus musculus. In words: Reduction of LPS-induced TNFalpha level in orally dosed mouse after 1 hr. The class given is functional. The conditions noted are these: po. A digest of the protocol:
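Mouse LPS endotoxemia model. LPS and test compound in vehicle were given together by oral gavage at t = 0 h, across several doses. Mice were euthanized 1 h post dose, blood was taken by cardiac puncture, and plasma TNF-α was measured. ED50 was calculated from the dose response.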

A short description of data set [20]: Oral bioavailability in Sprague-Dawley rat at 8.0 mg/kg. The data set is classed as ADME, organism-based. The conditions noted are these: in vivo. A digest of the protocol:
as §1

Data set [21] can be described thus: AUC in Sprague-Dawley rat at 5.0 mg/kg, iv. The class given is ADME, organism-based. Also on record: dose 5 mg/kg, route intravenous. The note with it: plasma. A digest of the protocol: as §1

pIC50, pKi: −log10 of the molar value.

Chain of Stromelysin-2 (P09238 whole entry): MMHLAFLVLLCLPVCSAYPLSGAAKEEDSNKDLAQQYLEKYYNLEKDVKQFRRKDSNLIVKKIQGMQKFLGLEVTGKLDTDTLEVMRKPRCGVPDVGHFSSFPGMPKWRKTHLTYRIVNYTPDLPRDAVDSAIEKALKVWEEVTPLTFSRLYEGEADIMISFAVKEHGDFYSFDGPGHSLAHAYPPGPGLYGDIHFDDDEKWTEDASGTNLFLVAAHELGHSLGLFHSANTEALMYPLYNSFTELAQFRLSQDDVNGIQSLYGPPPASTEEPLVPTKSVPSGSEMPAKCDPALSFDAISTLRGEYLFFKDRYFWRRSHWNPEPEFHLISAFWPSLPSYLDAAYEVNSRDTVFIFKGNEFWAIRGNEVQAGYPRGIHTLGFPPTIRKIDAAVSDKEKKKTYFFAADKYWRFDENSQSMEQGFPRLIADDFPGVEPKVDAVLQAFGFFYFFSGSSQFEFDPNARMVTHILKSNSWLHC

For `O=C(N[C@@H]1CCOC[C@@H]1C(=O)NO)c1ccc(Cn2c(C(F)(F)F)nc3ccccc32)cc1`, the clearance is 26.7 mL/min/kg in data set [1] and 10 mL/min/kg in [16]. The values for the Vd in [2] and in data set [4] were 1.5 L/kg and 1 L/kg, respectively. In addition, the AUC in data set [3] is 9.97 µM·h; in [5], 39.5 µM·h; in [8] it was 5.84 µM·h; in data set [21] it was 6.85 µM·h. Further, the Tmax was determined as 0.5 h in [6] and 0.3 h in [11]. The free fraction (fraction unbound) in [7] came out at 0.2; in [13], 0.21; in data set [17] it was 0.2. The half-life in [9] was 2.4 h; in data set [12] it was 4.8 h; in [15], 3.5 h; in data set [18] it was 4.2 h. Moreover, the apparent permeability coefficient (Papp) in [10] is 0.7 ×10⁻⁶ cm/s. For the same molecule, the bioavailability in [14] worked out at 99%; in [20], 53%. In data set [19], this molecule showed a pKi of 6.00. The pIC50 is below 5.00 against Stromelysin-2 and 6.63 in the data set with Blood. The molecule further returned an ED50 with Mus musculus of 1.9 mg/kg.
